The target of one data set is Cytochrome P450 2D6 (Homo sapiens, UniProt P10635). The data set is described as follows: Inhibition of CYP2D6 in human liver microsomes using isoform-specific probe substrates preincubated for 5 mins followed by NADPH addition by LC-MS/MS analysis. In kind it is ADME. Summed up: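 Human liver microsomes premixed with buffer and a CYP-specific FDA-recommended probe substrate, then spiked with inhibitor, in duplicate. After 5 min preincubation at 37 °C, reaction started with NADPH and run at 37 °C for a set time, then quenched. Metabolite formation quantified by HPLC/LC-MS/MS to derive the concentration giving 50% inhibition.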
On the technique in general: Liver microsomes are a subcellular fraction often used to study metabolism.

Data set [1] concerns the target T1, Serine/threonine-protein kinase mTOR (Homo sapiens, UniProt P42345). The data set is described as follows: Inhibition of recombinant human GST-tagged mTOR catalytic domain (1360 to 2549 residues) expressed in baculovirus expression system using GFP-4E-BP1 as substrate preincubated for 15 mins followed by substrate addition and measured after 60 mins by TR-FRET assay. Summed up:
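Recombinant mTOR (FRAP1) was preincubated 15 min with serially diluted compound (10 µM–0.0005 µM, DMSO) in kinase buffer, 10 µL reaction. GFP-4E-BP1 (400 nM final) and ATP (8 µM final) were added and the reaction ran 1 h at RT. Quench buffer with Tb-anti-p4E-BP1 (pThr46) was added for 1 h at RT. TR-FRET 520/486 nm ratio was fitted by four-parameter sigmoidal regression.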

For data set [2], the target named is Receptor-type tyrosine-protein kinase FLT3 (Homo sapiens) (UniProt P36888). The data set can be described thus: Inhibition of human FLT3 at 1 uM using fluorescently labeled peptide substrate measured after 3 hrs by microfluidic mobility shift assay relative to control. Summed up:
(§1)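 Single-concentration screen at 1 µM in duplicate, 1% final DMSO. Kinase (typically 1 nM), fluorescently labeled peptide substrate (typically 1 µM), ATP at Km and Mg²⁺ incubated about 3 h at 25 °C, then EDTA-quenched. Substrate and phosphorylated product separated by microfluidic electrophoresis and quantified by fluorescence.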

Data set [3] has as its target High affinity nerve growth factor receptor (Homo sapiens) (UniProt P04629). The data set can be described thus: Inhibition of human TRKA at 1 uM using fluorescently labeled peptide substrate measured after 3 hrs by microfluidic mobility shift assay relative to control. A digest of the protocol:
as §1

A short description of data set [4]: Toxicity in Swiss mouse assessed as change in feces at 10 mg/kg, po administered twice daily via gavage for 5 days and measuring daily during compound dosing. Conditions: in vivo, 120 h, time 5 day. Format: organism-based. Summed up:
(§2)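 Female Swiss mice (3 treated, 2 vehicle controls) received oral gavage twice daily for 5 days, with compound formulated in 0.5% CMC and Tween 80. Body weight, body temperature, body coat, feed intake, eyes, feces and general activity were observed daily.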

Data set [5] can be described thus: Metabolic stability in human liver microsomes assessed as parent compound remaining at 10 uM remaining after 120 mins in presence of NADPH by HPLC analysis. In kind it is ADME, Microsome. Conditions: read-out: Stabilty. Summed up: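 Compound at 10 µM was incubated with 0.5 mg/mL liver microsomes and 1 mM NADPH (final). Samples were taken at 0, 15, 30, 60 and 120 min and stopped with acetonitrile, then centrifuged and the supernatant analysed by HPLC. Percent parent remaining was set relative to the 0 min peak area (100%).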

The nature of data set [6]: Toxicity in Swiss mouse assessed as morphological changes in lung at 30 mg/kg, po administered twice daily via gavage for 5 days and measured post last dose. In kind it is organism-based. Conditions: in vivo, 120 h, time 5 day. Summed up: (§3)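 Female Swiss mice (3 treated, 2 controls) were gavaged twice daily for 5 days, with compound in 0.5% CMC and Tween 80. After the last dosing the animals were sacrificed. Liver, kidney, lung, uterus and brain were excised and inspected visually for morphology and color change.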

A short description of data set [7]: Toxicity in Swiss mouse assessed as loss of appetite at 10 mg/kg, po administered twice daily via gavage for 5 days and measuring daily during compound dosing. In kind it is organism-based. Conditions: in vivo, 120 h, time 5 day. A digest of the protocol:
as §2

Data set [8] can be described thus: Cmax in Swiss mouse at 10 mg/kg, po via gavage by LC-MS/MS analysis. Format: ADME, organism-based. Set-up: route oral, dose 10 mg/kg. The following applies: in vivo. A digest of the protocol: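 Female Swiss mice (n=3/group), fasted overnight, given single oral gavage dose in 0.5% CMC/0.5% Tween 80 (10 mL/kg) at 1, 3 or 10 mg/kg. Serial blood sampling at 0.16–8 h into heparinized tubes. Plasma extracted with acetonitrile containing verapamil internal standard and quantified by LC-MS/MS. Cmax, Tmax, AUC and t1/2 derived from the concentration–time profile.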

The next data set deals with SK-OV-3. The data set is described as follows: Antiproliferative activity against human SK-OV-3 cells after 48 hrs by MTT assay. In kind it is functional, cell-based. Conditions: SK-OV-3, 48 h. A digest of the protocol:
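SK-OV-3 cells grown in McCoy's 5a with 10% FBS, 100 U/mL penicillin and 100 µg/mL streptomycin at 37 °C, 5% CO2, seeded at 10000 cells/well. Treated 48 h across 20 µM–0.001 µM. MTT (5 mg/mL in PBS) added for 4 h, DMSO solubilization, absorbance read at 550 nm. Four-parameter curve fit of % inhibition.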
A general note: Tetrazolium dyes change colour on reduction, which living cells bring about.

Data set [9] concerns the target Phosphatidylinositol 4,5-bisphosphate 3-kinase catalytic subunit beta isoform (Homo sapiens) (UniProt P42338). The data set is described as follows: Inhibition of human PI3kbeta at 1 uM using fluorescently labeled peptide substrate measured after 3 hrs by microfluidic mobility shift assay relative to control. Summed up: as §1
For data set [10], the target named is Inhibitor of nuclear factor kappa-B kinase subunit beta (Homo sapiens) (UniProt O14920). The data set can be described thus: Inhibition of human IKBKB at 1 uM using fluorescently labeled peptide substrate measured after 3 hrs by microfluidic mobility shift assay relative to control. Summed up: as §1
In data set [11] the target is PI3-kinase p110-alpha/p85-alpha (Homo sapiens, UniProt P42336). The data set can be described thus: Inhibition of recombinant human full-length N-terminal His-tagged p110 alpha/p85 alpha expressed in baculovirus expression system using PIP2 as substrate preincubated for 15 mins followed by substrate addition and measured after 60 mins by ADP HiLyte 647 tracer bound ADP2 antibody-Tb conjugate based HTRF assay. Summed up:
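PI3Kα at 150 ng/mL (diluted stock) in 50 mM HEPES pH 7.4, 3 mM MgCl2, 2 mM DTT, 0.05% CHAPS, 50 mM NaCl, 1 mM EGTA. Compound tested over 10–0.001 µM. Final reaction held 50 µM PIP2 and 1 µM ATP. Detection mix added for 1 h, then 665/615 nm ratio read. % inhibition versus concentration fitted by four-parameter nonlinear regression to give IC50.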
On the technique in general: Time-resolved FRET reads energy transfer from a long-lived donor to a nearby acceptor.

In data set [12] the target is T1, Serine/threonine-protein kinase mTOR. The data set is described as follows: Inhibition of human mTOR at 1 uM using fluorescently labeled peptide substrate measured after 3 hrs by microfluidic mobility shift assay relative to control. A digest of the protocol: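 Single-concentration screen at 1 µM in duplicate wells, in a 23-kinase panel using microfluidic mobility shift. Compound was diluted from a 100x DMSO stock, with 1% DMSO final. Kinase (typically 1 nM), fluorescent peptide substrate (typically 1 µM), ATP at 1x Km and Mg2+ were incubated typically 3 h at 25 °C, then quenched with EDTA. Substrate and phospho-product were separated electrophoretically and quantified by fluorescence.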

The nature of data set [13]: Drug level in Swiss mouse liver at 30 mg/kg, po administered twice daily via gavage for 5 days and measured post last dose by LC-MS/MS analysis. In kind it is ADME, organism-based. Conditions: time 5 day, read-out: Drug uptake. A digest of the protocol: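 Female Swiss mice (n=3) given 30 mg/kg in 0.5% CMC/Tween 80 by oral gavage twice daily for 5 days, with two vehicle controls. After sacrifice, liver, kidney, lung, uterus and brain were collected, homogenized in water and solvent-extracted. Drug concentration (ng/g) measured by LC-MS/MS.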

Data set [14] in a line: Toxicity in Swiss mouse assessed as morphological changes in liver at 30 mg/kg, po administered twice daily via gavage for 5 days and measured post last dose. In kind it is organism-based. Conditions: in vivo, 120 h, time 5 day. A digest of the protocol: as §3

Where only a bound is given, the exact number is not on record here.

Sequence of Phosphatidylinositol 4,5-bisphosphate 3-kinase catalytic subunit beta isoform (Homo sapiens) (P42338 whole entry, looked up, canonical isoform): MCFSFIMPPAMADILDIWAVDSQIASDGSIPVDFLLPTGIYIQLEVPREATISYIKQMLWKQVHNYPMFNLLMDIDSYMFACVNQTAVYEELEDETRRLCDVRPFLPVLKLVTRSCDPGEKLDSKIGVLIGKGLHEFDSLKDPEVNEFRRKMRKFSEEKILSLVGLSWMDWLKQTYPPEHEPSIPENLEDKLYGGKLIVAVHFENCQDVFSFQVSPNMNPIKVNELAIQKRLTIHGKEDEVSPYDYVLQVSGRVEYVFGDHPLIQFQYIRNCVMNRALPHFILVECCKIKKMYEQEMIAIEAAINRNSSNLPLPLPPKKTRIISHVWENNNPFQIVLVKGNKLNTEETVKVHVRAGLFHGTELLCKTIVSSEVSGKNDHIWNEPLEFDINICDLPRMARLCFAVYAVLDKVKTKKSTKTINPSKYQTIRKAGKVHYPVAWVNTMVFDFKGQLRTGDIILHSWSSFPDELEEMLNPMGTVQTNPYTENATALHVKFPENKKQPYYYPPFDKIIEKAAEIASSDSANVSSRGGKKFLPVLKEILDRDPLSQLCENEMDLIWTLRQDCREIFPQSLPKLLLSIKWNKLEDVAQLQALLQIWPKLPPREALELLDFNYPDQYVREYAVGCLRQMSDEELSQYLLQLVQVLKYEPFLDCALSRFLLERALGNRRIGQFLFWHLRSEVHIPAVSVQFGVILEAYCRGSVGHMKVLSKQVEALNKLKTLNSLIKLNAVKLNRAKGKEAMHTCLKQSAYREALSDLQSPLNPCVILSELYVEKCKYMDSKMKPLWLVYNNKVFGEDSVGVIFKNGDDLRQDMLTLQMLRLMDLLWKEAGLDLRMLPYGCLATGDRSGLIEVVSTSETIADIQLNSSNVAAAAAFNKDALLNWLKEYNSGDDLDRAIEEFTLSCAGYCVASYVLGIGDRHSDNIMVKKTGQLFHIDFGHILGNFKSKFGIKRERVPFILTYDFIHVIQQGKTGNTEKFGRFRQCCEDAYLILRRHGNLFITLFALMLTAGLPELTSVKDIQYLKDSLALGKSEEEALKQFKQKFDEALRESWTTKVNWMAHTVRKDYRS
Sequence of Receptor-type tyrosine-protein kinase FLT3 (Homo sapiens) (P36888 whole entry): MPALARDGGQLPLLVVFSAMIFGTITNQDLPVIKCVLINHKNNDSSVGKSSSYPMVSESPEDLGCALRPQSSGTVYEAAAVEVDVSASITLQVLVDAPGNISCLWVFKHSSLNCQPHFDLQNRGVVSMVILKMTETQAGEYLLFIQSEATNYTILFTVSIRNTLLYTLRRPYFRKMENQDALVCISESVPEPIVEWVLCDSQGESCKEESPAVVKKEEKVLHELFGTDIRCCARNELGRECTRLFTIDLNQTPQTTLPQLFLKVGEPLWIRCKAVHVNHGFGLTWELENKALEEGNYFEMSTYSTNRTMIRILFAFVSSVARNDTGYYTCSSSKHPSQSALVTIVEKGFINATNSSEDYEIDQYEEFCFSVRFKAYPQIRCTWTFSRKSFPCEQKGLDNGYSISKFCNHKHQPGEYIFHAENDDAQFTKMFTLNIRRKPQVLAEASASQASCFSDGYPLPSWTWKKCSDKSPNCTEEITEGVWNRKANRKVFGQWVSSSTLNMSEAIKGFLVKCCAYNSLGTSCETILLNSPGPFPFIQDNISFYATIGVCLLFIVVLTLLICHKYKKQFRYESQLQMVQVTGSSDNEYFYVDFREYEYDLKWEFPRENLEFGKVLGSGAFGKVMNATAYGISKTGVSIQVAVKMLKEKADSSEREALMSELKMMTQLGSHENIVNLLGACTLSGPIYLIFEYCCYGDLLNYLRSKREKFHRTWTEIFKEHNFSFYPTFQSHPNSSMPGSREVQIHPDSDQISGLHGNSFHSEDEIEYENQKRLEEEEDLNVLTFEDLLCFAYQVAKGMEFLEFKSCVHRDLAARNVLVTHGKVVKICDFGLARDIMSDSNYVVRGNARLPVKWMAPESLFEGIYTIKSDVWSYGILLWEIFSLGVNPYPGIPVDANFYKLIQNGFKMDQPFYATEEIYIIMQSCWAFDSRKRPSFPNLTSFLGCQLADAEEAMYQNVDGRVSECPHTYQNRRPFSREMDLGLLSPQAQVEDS
Sequence of PI3-kinase p110-alpha/p85-alpha (P27986 whole entry): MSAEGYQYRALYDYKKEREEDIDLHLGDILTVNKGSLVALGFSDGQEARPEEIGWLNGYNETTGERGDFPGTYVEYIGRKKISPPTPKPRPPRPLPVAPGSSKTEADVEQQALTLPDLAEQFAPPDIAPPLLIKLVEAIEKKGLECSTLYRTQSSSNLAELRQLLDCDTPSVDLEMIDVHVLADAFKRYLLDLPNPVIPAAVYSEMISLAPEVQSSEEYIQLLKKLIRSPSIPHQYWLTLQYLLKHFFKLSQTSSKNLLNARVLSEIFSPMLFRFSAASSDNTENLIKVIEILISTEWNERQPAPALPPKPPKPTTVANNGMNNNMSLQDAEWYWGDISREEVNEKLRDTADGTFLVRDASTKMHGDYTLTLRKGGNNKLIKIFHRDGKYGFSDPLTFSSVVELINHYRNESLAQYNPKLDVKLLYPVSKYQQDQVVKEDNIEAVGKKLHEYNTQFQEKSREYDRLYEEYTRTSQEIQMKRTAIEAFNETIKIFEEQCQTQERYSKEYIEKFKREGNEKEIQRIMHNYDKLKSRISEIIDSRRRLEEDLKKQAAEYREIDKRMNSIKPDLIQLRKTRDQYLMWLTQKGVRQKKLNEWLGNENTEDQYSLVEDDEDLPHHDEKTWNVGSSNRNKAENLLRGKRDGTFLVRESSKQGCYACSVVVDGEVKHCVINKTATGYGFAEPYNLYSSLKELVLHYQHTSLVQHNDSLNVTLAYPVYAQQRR
Sequence of PI3-kinase p110-alpha/p85-alpha (P42336 whole entry): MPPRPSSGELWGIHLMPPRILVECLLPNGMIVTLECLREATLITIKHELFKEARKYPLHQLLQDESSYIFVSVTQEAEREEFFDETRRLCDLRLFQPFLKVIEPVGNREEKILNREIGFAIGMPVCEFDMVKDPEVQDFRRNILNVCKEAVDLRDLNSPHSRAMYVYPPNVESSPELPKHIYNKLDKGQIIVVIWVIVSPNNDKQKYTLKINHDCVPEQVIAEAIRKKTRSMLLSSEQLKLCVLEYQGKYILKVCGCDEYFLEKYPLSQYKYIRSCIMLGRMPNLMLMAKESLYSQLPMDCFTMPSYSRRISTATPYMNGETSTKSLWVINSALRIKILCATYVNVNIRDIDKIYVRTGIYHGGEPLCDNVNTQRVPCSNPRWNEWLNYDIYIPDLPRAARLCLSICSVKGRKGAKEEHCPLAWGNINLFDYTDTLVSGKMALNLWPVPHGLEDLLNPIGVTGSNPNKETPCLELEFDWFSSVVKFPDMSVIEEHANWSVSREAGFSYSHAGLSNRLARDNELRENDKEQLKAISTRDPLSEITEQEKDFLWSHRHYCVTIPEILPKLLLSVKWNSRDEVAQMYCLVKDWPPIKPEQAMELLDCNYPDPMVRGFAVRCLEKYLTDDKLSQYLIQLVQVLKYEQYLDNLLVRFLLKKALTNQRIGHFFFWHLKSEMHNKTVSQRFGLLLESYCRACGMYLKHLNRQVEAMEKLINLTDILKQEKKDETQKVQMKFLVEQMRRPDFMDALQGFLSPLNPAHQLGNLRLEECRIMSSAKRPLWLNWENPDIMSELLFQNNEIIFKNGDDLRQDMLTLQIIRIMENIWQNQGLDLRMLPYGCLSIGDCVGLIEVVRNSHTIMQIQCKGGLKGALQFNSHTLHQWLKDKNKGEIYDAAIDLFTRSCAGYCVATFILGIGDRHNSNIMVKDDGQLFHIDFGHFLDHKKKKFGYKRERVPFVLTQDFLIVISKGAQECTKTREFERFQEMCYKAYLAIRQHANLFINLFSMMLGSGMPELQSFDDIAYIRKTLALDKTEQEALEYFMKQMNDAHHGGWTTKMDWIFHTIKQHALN
Sequence of High affinity nerve growth factor receptor (Homo sapiens) (P04629 33-796 limits assumed): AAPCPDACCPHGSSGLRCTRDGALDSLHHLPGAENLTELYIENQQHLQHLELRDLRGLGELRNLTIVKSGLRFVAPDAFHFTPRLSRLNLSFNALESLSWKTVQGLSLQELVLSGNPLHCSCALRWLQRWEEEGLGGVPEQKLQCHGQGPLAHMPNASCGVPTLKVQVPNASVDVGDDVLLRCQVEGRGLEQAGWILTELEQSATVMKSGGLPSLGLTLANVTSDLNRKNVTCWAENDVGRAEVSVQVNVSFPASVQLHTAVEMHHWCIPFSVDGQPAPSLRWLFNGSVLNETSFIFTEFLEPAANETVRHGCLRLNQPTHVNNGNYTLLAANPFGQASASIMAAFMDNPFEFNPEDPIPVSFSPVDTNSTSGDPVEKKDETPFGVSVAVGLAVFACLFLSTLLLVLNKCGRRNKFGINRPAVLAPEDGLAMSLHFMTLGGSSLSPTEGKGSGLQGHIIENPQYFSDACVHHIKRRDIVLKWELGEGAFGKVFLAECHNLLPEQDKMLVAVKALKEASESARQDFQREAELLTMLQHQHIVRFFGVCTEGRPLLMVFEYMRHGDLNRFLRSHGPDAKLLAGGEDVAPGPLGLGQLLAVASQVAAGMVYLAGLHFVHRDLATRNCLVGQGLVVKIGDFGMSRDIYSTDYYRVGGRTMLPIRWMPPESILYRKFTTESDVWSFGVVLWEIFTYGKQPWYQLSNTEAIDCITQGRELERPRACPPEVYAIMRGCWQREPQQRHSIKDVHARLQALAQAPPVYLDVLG

Usually IC50 stands for the concentration that inhibits the measured activity by half. The term inhibition denotes the change of the read-out against control, counted positive when it falls. One may read the Cmax as the maximum level reached in the sampled fluid or tissue. One may read the EC50 as the concentration at which the effect is half-maximal. Low readings indicate higher potency in that assay, high ones lower potency in that assay. Turning to `CN(C)C(=O)c1ccc(Oc2nc(-c3cnc(N)s3)nc(N3CCOCC3)n2)cc1`, the IC50 was more than 10000 nM at Cytochrome P450 2D6, 10 nM in [1] and 30 nM in data set [11]. In addition, the inhibition in data set [2] was 9%; in [3], 3%; in [9], 42%; in data set [10] it was -3%; in data set [12] it was 89%. The Activity result in [4], in data set [6], in data set [7] and in data set [14] was “Non-Toxic” throughout. In data set [5], the remaining at 2 h, 10 µM is 98%. This molecule gave a Cmax in data set [8] of 12.6 µM. Further, a half-maximal response in the data set with SK-OV-3 (EC50) required 500 nM. For the same molecule, in [13], the concentration at 120 h is 85 ng/g.
